In BindingDB's records for doi:10.1021/jm00027a001 (Telios Pharmaceuticals, 1994):
*1 amine or outer side, *2 acyl side, *3 side chain or, on linkers, in order; H or OH if unused. Where a SMILES comes first, the peptide text is derived from it. Bridges are numbered along the chain shown (N, C = ends). X2 = N[C@H](C(=O)[*:1])C1(S[*:2])CCCCC1

Columns and labels:
Integrin alpha-V/beta-5 = Integrin alpha-V/beta-5 (Homo sapiens, UniProt P06756+P18084); experiment: Binding affinity against integrin alpha V-beta5 in enzyme linked immunosorbent assay (ELISA)
Method in brief: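 It is added to wells coated with human vitronectin in 0.1 M carbonate, pH 9.6, with 10-fold serial peptide dilutions for 3 h at room temperature. Detection uses rabbit anti-VnR, HRP anti-rabbit IgG and o-phenylenediamine/H2O2.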

[1] = biological target: Integrin alpha-IIb/beta-3 (Homo sapiens, UniProt P05106+P08514); experiment: Binding affinity against integrin alpha 2b-beta 3 in enzyme linked immunosorbent assay (ELISA)
Method in brief: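 Purified human platelet αIIbβ3 (from outdated platelets, octyl glucoside extract) in TBS with 20 mM octyl glucoside, 2 mM MgCl2 and 2 mM CaCl2 binds to plate-coated human fibrinogen (10 µg/mL in TBS) with 10-fold serial peptide dilutions for 3 h at room temperature. Bound receptor is detected with rabbit anti-αIIbβ3, then HRP anti-rabbit IgG, with o-phenylenediamine/H2O2 at pH 5.0. IC50 is reported.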

Integrin alpha-5/beta-1 = Integrin alpha-5/beta-1 (Homo sapiens, UniProt P05556+P08648); experiment: Binding affinity against integrin alpha5-beta1 in enzyme linked immunosorbent assay (ELISA)

Sequence of Integrin alpha-IIb/beta-3 (P05106 27-788 limits assumed): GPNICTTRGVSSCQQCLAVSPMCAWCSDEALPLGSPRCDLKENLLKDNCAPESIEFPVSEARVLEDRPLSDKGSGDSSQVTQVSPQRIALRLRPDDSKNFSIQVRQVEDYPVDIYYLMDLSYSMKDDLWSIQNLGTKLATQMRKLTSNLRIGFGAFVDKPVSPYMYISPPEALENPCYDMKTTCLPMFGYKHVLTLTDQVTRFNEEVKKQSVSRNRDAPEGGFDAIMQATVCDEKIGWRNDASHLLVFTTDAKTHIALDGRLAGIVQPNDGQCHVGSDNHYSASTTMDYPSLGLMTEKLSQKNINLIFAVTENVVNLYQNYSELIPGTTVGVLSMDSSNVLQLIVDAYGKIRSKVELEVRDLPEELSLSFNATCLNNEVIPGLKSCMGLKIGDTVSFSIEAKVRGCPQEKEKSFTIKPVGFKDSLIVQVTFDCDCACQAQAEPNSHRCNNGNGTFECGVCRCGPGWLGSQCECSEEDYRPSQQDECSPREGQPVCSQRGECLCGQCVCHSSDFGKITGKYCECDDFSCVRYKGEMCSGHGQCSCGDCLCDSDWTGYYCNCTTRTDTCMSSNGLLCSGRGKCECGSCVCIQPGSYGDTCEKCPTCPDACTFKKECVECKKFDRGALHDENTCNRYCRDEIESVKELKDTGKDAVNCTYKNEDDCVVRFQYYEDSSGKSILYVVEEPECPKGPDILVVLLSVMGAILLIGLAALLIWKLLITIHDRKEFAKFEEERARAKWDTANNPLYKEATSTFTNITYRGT
Sequence of Integrin alpha-IIb/beta-3 (P08514 32-887 limits assumed): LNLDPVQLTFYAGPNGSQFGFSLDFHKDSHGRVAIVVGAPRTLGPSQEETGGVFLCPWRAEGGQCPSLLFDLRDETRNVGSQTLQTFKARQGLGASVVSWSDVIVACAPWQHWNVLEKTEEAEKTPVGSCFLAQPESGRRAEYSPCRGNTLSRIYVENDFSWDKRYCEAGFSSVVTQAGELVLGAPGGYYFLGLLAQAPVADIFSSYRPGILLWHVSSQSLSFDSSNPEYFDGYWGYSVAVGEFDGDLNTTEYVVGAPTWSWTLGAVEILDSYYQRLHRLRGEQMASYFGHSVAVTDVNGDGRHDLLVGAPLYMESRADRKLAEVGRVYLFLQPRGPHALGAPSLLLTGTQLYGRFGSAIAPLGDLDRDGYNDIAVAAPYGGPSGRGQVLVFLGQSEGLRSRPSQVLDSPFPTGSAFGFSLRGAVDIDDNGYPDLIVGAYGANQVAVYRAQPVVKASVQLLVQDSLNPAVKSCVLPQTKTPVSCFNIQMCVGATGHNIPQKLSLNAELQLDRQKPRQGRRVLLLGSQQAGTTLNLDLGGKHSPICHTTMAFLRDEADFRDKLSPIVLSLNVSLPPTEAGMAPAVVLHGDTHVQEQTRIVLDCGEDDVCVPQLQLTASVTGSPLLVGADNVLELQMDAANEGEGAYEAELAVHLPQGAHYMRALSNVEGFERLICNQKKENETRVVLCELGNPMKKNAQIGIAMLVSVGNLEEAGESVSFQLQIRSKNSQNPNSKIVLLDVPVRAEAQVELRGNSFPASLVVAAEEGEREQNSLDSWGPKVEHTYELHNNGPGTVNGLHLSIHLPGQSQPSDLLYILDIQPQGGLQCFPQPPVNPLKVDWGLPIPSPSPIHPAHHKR
Sequence of Integrin alpha-IIb/beta-3 (P08514 891-1039 limits assumed): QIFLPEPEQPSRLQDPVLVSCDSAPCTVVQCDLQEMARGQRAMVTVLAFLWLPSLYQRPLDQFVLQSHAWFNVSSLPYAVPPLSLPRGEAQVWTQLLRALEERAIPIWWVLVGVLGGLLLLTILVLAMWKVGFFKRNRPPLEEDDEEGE
Sequence of Integrin alpha-V/beta-5 (P06756 31-889 limits assumed): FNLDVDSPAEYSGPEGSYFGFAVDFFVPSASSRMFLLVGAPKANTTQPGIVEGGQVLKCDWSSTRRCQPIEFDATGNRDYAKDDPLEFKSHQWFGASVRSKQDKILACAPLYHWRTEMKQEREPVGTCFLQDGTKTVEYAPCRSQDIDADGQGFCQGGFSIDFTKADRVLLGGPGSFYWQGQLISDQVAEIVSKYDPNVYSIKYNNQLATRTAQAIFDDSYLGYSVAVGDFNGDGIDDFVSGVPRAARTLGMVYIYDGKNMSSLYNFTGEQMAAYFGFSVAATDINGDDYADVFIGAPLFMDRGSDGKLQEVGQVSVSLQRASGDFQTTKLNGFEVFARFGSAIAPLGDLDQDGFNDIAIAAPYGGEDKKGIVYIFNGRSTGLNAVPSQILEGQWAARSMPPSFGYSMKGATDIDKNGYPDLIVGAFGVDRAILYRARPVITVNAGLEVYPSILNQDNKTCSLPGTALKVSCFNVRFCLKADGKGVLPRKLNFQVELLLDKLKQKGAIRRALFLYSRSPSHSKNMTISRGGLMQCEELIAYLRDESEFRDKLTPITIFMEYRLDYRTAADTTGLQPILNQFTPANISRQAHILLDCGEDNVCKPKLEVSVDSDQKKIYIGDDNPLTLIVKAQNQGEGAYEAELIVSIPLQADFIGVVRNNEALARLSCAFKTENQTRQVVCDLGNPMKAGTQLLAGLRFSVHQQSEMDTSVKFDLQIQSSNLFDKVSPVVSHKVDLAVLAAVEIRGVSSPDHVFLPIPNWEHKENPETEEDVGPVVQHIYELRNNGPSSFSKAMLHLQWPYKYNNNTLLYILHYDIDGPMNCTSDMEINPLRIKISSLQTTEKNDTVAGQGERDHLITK
Sequence of Integrin alpha-V/beta-5 (P06756 891-1048 limits assumed): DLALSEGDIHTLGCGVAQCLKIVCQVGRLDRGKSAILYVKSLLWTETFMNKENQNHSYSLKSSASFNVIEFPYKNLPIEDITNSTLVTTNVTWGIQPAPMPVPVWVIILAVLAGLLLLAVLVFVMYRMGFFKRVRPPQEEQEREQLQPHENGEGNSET
Sequence of Integrin alpha-V/beta-5 (P18084 24-799 limits assumed): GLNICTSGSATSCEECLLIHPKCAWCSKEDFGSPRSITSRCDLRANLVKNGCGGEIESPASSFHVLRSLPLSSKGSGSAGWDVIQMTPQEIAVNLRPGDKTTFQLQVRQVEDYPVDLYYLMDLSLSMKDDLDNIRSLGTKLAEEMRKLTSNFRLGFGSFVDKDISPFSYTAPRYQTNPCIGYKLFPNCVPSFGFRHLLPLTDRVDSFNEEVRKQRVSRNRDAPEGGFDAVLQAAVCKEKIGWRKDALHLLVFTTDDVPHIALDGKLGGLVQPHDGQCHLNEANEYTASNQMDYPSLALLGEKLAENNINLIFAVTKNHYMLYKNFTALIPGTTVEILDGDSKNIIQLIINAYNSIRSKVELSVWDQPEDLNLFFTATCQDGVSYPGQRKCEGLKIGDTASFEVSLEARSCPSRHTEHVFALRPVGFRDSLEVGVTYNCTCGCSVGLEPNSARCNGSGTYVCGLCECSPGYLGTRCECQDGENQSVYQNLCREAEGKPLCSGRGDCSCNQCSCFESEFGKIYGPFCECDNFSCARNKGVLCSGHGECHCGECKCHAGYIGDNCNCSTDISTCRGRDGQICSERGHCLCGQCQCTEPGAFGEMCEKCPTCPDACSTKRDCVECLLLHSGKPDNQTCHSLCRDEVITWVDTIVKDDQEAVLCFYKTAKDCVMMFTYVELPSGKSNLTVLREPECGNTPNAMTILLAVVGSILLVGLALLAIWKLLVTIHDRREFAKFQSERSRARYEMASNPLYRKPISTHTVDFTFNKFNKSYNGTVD

Compound | IC50 (Integrin alpha-V/beta-5) | IC50 [1] | IC50 (Integrin alpha-5/beta-1)
COc1ccc(C[C@@H]2NC(=O)[C@H](CC(=O)O)NC(=O)CNC(=O)[C@H](CCCN=C(N)N)NC(=O)[C@H](Cc3c[nH]cn3)NC(=O)[C@H](CC(N)=O)NC(=O)[C@@H](N)CCC/N=C(/N)NC(=O)[C@@H](N)C3(CCCCC3)SSC[C@@H](C(=O)N[C@@H](CCCN=C(N)N)C(=O)O)NC(=O)[C@H](CCCN=C(N)N)NC2=O)cc1 [R(Pmc)-N-H-R-G-D-(Y-OMe)-R-C-R] (H-RNHRGDY(Me)RCR-OH; linker 1-9 via X2) | 4.7 µM | 4.7 µM | –
COc1ccc(C[C@@H]2NC(=O)[C@H](CC(=O)O)NC(=O)CNC(=O)[C@H](CCCN=C(N)N)NC(=O)[C@H](Cc3c[nH]cn3)NC(=O)[C@H](CCCN=C(N)N)NC(=O)[C@@H](N)CCC/N=C(/N)NC(=O)[C@@H](N)C3(CCCCC3)SSC[C@@H](C(=O)N[C@@H](CCCN=C(N)N)C(=O)O)NC(=O)[C@H](CCCN=C(N)N)NC2=O)cc1 [R(Pmc)-G-H-R-G-D-(Y-OMe)-R-C-R] (H-RRHRGDY(Me)RCR-OH; linker 1-9 via X2) | – | 6.2 µM | 6.2 µM
